Screens (PubChem)
Shown are actives, neighbours in structure and some others; about 12% of the full set was active somewhere.
ABCG2 block – ABCG2 efflux pump inhibitors, primary screen, multiplex with ABCB1, IgMXP3 cells, flow cytometry. Broad substrate specificity ATP-binding cassette transporter ABCG2 (Homo sapiens), Q9UNQ0. JC-1 efflux. inhibition, % at 6.6 µM. 0.1% of 190,000 active;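 active means inhibition above 80%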;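 further: 0% = DMSO and 100% = nicardipine control wells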
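Incubation: cells with compound and JC-1, 10 min at 25 °C, rotating, no wash / Test system: IgMXP3 (ABCG2) plus far-red-tagged CCRF-Adr (ABCB1) cells / Compound dosing: one concentration, 6.6 µM final / Also added: JC-1 fluorescent substrate / Evaluation: efflux inhibition in percent versus controls / Detection: flow cytometry, 530 nm JC-1 signal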
L major viab – Leishmania major promastigote growth inhibition, primary screen; 9% of 200,000 active; Leishmania major promastigotes, resazurin fluorescence viability; AID 1063, 2008; inhibition, % at 10 µM; in the data active means inhibition above about 50%;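 further: promastigotes grown with compound for 44 hours at 28 °C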
WT yeast gro inh – growth inhibition of WT strain, primary screen, mitochondrial fusion inhibitor project, WT and mutant strains, chemical genetic | mitochondrial fusion phenotypic screen | inhibition, % at 10 µM | 2.1% of 190,000 active | AID 1362, 2008; in the data active means inhibition above about 58%; tested in S. cerevisiae
ABCB1 inh – ABCB1 efflux pump inhibitors, primary screen, cell-based, multiplex, flow cytometry, ABCG2 counter-screen; ATP-dependent translocase ABCB1 (Homo sapiens), P08183; AID 1326, 2008; CCRF-Adr cells, JC-1 efflux; inhibition, % at 6.6 µM; 0.067% of 190,000 active; in the data active means inhibition above about 40%;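 further: 0% = vehicle and 100% = reference inhibitor; higher value means more JC-1 retained so stronger ABCB1 efflux block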
Target sequence (P08183 whole entry, looked up): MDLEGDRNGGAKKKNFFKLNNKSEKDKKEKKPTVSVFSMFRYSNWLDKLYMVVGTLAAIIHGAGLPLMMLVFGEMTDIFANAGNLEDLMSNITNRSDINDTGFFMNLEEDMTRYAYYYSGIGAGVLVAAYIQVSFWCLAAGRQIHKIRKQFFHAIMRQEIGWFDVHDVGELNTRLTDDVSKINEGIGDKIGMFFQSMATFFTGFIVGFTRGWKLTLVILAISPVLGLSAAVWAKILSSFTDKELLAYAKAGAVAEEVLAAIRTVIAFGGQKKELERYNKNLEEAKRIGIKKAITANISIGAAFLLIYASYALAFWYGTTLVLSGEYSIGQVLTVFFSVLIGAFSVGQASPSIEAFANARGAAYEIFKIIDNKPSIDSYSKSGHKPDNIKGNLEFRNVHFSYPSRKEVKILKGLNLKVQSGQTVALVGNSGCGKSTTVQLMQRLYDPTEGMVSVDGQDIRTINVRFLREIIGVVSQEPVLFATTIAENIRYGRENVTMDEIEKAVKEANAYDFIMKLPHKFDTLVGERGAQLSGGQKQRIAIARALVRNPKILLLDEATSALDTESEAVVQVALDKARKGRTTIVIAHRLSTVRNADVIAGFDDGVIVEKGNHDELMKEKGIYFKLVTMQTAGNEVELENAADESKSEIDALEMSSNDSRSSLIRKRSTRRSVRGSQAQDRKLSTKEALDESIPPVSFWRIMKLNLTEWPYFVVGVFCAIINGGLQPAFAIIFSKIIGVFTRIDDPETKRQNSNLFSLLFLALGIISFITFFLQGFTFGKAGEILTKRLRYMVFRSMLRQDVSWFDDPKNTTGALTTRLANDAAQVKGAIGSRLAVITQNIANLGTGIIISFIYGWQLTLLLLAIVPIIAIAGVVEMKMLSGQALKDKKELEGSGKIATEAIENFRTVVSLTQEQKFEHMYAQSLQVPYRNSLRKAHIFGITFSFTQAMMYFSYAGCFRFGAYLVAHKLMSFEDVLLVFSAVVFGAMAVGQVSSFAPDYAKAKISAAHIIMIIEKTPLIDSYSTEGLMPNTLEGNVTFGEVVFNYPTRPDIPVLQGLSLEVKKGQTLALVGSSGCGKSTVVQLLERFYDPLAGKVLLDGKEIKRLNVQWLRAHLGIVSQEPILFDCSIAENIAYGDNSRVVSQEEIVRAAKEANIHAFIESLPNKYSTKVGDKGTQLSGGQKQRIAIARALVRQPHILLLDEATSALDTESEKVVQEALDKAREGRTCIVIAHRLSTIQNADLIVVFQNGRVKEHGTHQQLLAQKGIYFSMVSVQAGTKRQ
RAM inhibit – inhibitors of the yeast RAM network, primary screen, dse1pr::URA3 reporter, 5-FOA selection | S. cerevisiae dse1pr::URA3 reporter, 5-FOA growth OD615, 2 d; analog-sensitive cbk1-as2 kinase mutant strain | inhibition, % at 50 µM | 1.8% of 190,000 active | AID 868, 2007;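 active means inhibition above a set limit, 3 SD over mean compound inhibition, cut at about 8.4% in these data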;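 further: 0% = DMSO-only wells with no growth and 100% = 10 µM 1-NA-PP1 full growth; inhibition rescues growth on 5-FOA so higher OD means more RAM inhibition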
Active calls of the source: *; nt = no result given.

SMILES	ABCG2 block	L major viab	WT yeast gro inh	ABCB1 inh	RAM inhibit
COC(=O)c1ccccc1NC1=C/C(=N\S(=O)(=O)c2cccs2)c2ccccc2C1=O	-1	100*	62*	0	7
O=C(NCCCN1CCCC1)C1CCN(C(=O)c2cc3sccc3n2Cc2ccc(F)cc2)CC1	4	93*	-14	1	-1
CC[C@H](C)[C@H](NC(N)=O)C(=O)Nc1ccc(OC)c(Cl)c1	3	-2	-17	1	1
CC1CC(C)(C)NC(=S)N1CCCC(=O)Nc1ccc(Br)cc1 (stereo not drawn)	25	6	12	2	0
CN(C)CCC1Sc2ccccc2Oc2ccccc21 (stereo not drawn)	-1	100*	-1	0	1
C(=N/N1CCN(c2ccccc2)CC1)/c1ccncc1	1	25	6	0	0
O=C(Nc1ccc(F)cc1)C(c1ccccc1)N1CCN(S(=O)(=O)c2ccc3ccccc3c2)CC1 (stereo not drawn)	7	24	1	2	0
O=C(CC1C(=O)NCCN1Cc1c(F)cccc1Cl)NC1CCCC1 (stereo not drawn)	1	-3	2	0	1
O=C(NCc1ccccn1)C1C2C=CC(C2)C1C(=O)Nc1ccc(F)cc1 (stereo not drawn)	2	76*	-16	1	-1
COCCCNCCOCCOc1ccc(Cl)cc1C(C)(C)C	0	100*	49	0	-2
COc1ccc(C(C(=O)NC2CCCCC2)N(C(=O)CCl)c2ccc(Cl)cc2)cc1 (stereo not drawn)	3	100*	13	1	2
CCOC(=O)CSC1=C(C#N)C(c2ccc(F)cc2)C(C(C)=O)=C(C)N1 (stereo not drawn)	3	-7	-1	-3	3
C=CCc1ccccc1OCC(O)CN1CCN(Cc2ccc3c(c2)OCO3)CC1 (stereo not drawn)	2	93*	20	1	1
O=[N+]([O-])c1ccccc1NCCNS(=O)(=O)c1ccc(Cl)cc1	13	31	-3	1	2
CC1Cc2ccccc2N1S(=O)(=O)c1cccs1 (stereo not drawn)	4	90*	13	0	1
COC(=O)c1cc2ccccc2c(-c2c(OC)c(C(=O)OC)cc3ccccc23)c1OC	3	45	72*	1	6
CCOC(=O)Cc1cnc(NC(=O)CSc2nc(C)c(CC)c(=O)[nH]2)s1	5	-2	0	0	-1
COc1c(OC(C)=O)ccc(/C=C/c2ccc3ccccc3n2)c1[N+](=O)[O-]	2	-3	68*	0	0
Cc1nn(-c2ccccc2)c(N2CCCC2)c1/C=N/Nc1ccc(S(=O)(=O)Nc2ccccc2)cc1[N+](=O)[O-]	-9	97*	2	0	9.0*
CCCn1c2c(c(O)c(C(=O)NC)c1=O)CCCC2	1	-5	23	0	0
CC(=O)NC(c1ccc(Cl)cc1)c1c(O)ccc2ccc(O)cc12 (stereo not drawn)	8	44	-12	1	0
COc1ccc(-c2noc(CSc3nc4sc(C)c(C)c4c(=O)n3-c3ccccc3)n2)cc1OC	-2	4	1	-3	6
COc1cc(OC)cc(C2=NCCN2)c1	-1	-6	-1	0	0
COc1cc(S(=O)(=O)NCCc2ccc3c(c2)OCO3)ccc1-n1cnnn1	-2	-6	6	-3	2
Cc1ccc(-n2cc(-c3ccccc3)c3c(NN4CCOCC4)ncnc32)cc1	6	81*	28	3	1
SMILES	ABCG2 block	L major viab	WT yeast gro inh	ABCB1 inh	RAM inhibit
CCc1ccc(-c2nc(CN3CCC(C(=O)N4CCN(c5ccccn5)CC4)CC3)c(C)o2)cc1	1	84*	3	1	1
CCO/C(C)=N/n1c2nc3ccccc3nc2c2c(=O)n(Cc3ccccc3Cl)c(C)nc21	37	36	-1	5	8.6*
COc1ccc(OC)c(N(CC(=O)Nc2ccccc2C(=O)NCc2ccco2)S(C)(=O)=O)c1	1	32	15	1	1
O=C(Nc1ccc2c(c1)nc1n2CCN(Cc2ccccc2)C1)NC1CCCCC1	1	1	1	0	1
C1CCc2c(nc3nnnn3c2NC2CCCC2)C1	3	2	-9	0	0
CC(=O)Nc1ccc2nc(-c3ccccn3)[nH]c2c1	0	7	11	0	1
CC(Sc1nc(N)cc(=O)[nH]1)C(=O)Nc1cccc(Cl)c1 (stereo not drawn)	-2	56*	-26	0	1
Cc1cc(C)cc(NC(=O)CSc2ccc(-c3cccs3)nn2)c1	3	72*	23	1	2
Cc1cc(O)c(/C=N/Nc2ccc(Cl)cc2)c(=O)o1	3	98*	8	0	2
CCCC(C)C(=O)Nc1nc(C)c(-c2csc(Nc3ccc(Cl)cc3)n2)s1 (stereo not drawn)	1	18	57	0	2
Cc1sc2nc(C(C)Sc3n[nH]c(N)n3)[nH]c(=O)c2c1C (stereo not drawn)	-1	-5	-19	-1	1
CCC(=O)Nc1c(C#N)c2nc3ccccc3nc2n1C1CCCCC1	6	4	3	1	3
NNC(=O)c1cc2cc3ccccc3nc2s1	-5	36	0	-1	-1
Fc1ccc(-n2c(Cc3ccccc3)nnc2SCc2nc(-c3cccs3)no2)cc1	6	99*	31	2	4
Cc1ccccc1C1=NC(C(F)(F)F)(C(F)(F)F)c2c(n(C)c(=O)n(C)c2=O)N1	29	-1	-4	1	0
COc1ccc(NC(=O)c2cccc(S(=O)(=O)N3CCc4ccccc43)c2)cn1	1	94*	28	0	8
CCOc1cc(/C=N/N=C(/N)c2nonc2N)cc(Br)c1OCc1ccc(Cl)cc1	1	10	-5	0	4
CCNC(=S)NC1CC2CCCC(C1)N2Cc1ccco1 (stereo not drawn)	5	-5	14	1	1
O=C(Nc1ccccc1)OC1CC2CC1C1CCCC21 (stereo not drawn)	12	2	80*	2	1
Cc1cc(C)nc(NCCCc2ccccc2)n1	7	0	10	0	2
Cc1ccc(Oc2cc(NC(=O)CCCn3nc([N+](=O)[O-])cc3C)cc([N+](=O)[O-])c2)cc1	11	95*	37	2	9.5*
O=C(N/N=C1\C/C(=N\NC(=O)c2ccncc2)c2ccccc21)c1ccncc1	0	73*	25	0	0
COc1ccccc1NC(=O)C(=O)N/N=C/c1cccs1	2	55*	-3	0	0
CC1(CC(=O)Nc2ccccc2)NC(=S)N(c2ccccc2)N1 (stereo not drawn)	10	-5	-1	0	3
O=C(Cc1ccccc1)NN1C(=O)/C(=C/c2ccccc2C(=O)O)SC1=S	6	-11	6	-1	4
NC(=S)N/N=C/c1ccc(-c2cc(Cl)c(Cl)cc2Cl)o1	0	78*	27	0	3
COc1ccc(C(=O)Nc2nc3c(s2)CCCC3)cc1S(=O)(=O)N1CCCc2ccccc21	3	97*	27	0	5
Cc1ccc(C(=O)CCC(=O)N2CCN(C(=O)c3ccco3)CC2)cc1	0	2	-5	0	1
COc1ccc(NC(=S)Nc2ccc(OCc3ccccc3)cc2)c(OC)c1	1	21	67*	0	7
